According to PubChem BioAssay AID588810 (Broad Institute, 2011):
Where “and” joins values, the source holds several entries; their conditions need not be identical. Equal entries are not always repeated. Results filed as inconclusive are left out. Calls of active or inactive are those of the source.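 How the source made its calls: active means rising curve reaching 40% of the stimulating control's effect at or below the top valid tested dose; inconclusive means flat curve between 30 and 70% of control, or poor fit; inactive means falling curves and all the rest.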

These compounds were tested against Scavenger receptor class B member 1 (Mus musculus) (UniProt Q61009) (assay: enhancers of HDL binding to SR-BI, dose response, orthogonal assay for SR-BI HDL uptake inhibitor project, ldlA[mSR-BI] cells, Alexa488-HDL, powder samples, set 2 (AID 588810)). Details: ldlA[mSR-BI] CHO cells, Alexa488-HDL binding fluorescence, 3 h.
Chain of Scavenger receptor class B member 1 (Mus musculus) (Q61009 whole entry, looked up): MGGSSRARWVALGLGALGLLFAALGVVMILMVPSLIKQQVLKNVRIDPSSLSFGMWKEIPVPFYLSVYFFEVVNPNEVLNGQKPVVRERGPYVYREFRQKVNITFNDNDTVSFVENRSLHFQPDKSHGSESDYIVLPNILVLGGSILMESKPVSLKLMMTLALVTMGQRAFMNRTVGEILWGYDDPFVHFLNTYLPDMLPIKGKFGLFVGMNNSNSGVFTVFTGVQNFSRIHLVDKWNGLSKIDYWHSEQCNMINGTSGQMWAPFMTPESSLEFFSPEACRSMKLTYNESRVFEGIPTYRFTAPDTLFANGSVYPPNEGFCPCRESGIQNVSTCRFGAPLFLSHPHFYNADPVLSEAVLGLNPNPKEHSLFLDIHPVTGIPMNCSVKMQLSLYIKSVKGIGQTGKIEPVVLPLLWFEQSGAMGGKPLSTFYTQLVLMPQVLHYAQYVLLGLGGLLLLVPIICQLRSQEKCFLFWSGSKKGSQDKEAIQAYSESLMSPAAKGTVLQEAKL
Outline: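 Benchmarks: positive control BLT-1 1 µM; Material: ldlA CHO cells expressing mouse SR-BI (ldlA[mSR-BI]); Also added: Alexa488-HDL with apolipoprotein-linked dye, 10 µg/mL; Technique: bottom-read fluorescence after two PBS washes; Compound dosing: dose series of compound; Timing: cells seeded one day ahead, 3 h HDL-compound exposure at 37 °C.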

| SMILES | AC40 |
| --- | --- |
| O=C(CN(C(=O)Cn1nnc(-c2ccc3c(c2)OCO3)n1)C1CCCCC1)NC1CCCC1 | 337 nM |
| COc1ccc(-c2nnn(CC(=O)N(C3CCCCC3)C(C)C(=O)NC3CCCC3)n2)cc1OC (stereo not drawn) | 437 nM |
| COc1ccc(-c2nnn(CC(=O)N(CC(=O)N3CCCCC3)C3CCCCC3)n2)cc1OC | 11800 nM |
| COc1cc(OC)cc(C(=O)Nc2nc(-c3ccc4c(c3)CCN4C(=O)OC(C)(C)C)cs2)c1 | 24.5 nM |
| COc1c(NC(=O)C(=O)c2ccc(OCCN3CCOCC3)c3ccccc23)cc(C(C)(C)C)cc1NS(C)(=O)=O | 1640 nM |
| COc1ccc(-c2nc(CC(=O)N(C3CCCCC3)C(C)C(=O)NC3CCCC3)co2)cc1OC (stereo not drawn) | 1360 nM |
| C[C@@H](C(=O)NC1CCCC1)N(C(=O)Cn1nnc(-c2ccc3c(c2)OCO3)n1)C1CCCCC1 | 4690 nM |
| CC(C(=O)NC1CCCC1)N(C(=O)Cn1nnc(-c2ccc3c(c2)OCO3)n1)C1CCCCC1 (stereo not drawn) | 214 nM |
| Cc1ccc2oc(-c3cccc(NC(=O)c4cc(-n5cnnc5)ccc4Cl)c3)nc2c1 | > 80000 nM (inactive) |
| CC(=O)N1CCc2cc(-c3nc(NC(=O)c4cccc(OC(F)(F)F)c4)sc3C)ccc21 | 488 nM |
| COc1ccc(-c2nnn(CC(=O)N(CC(=O)NC3CCCC3)C3CCCCC3)n2)cc1OC | 231 nM |
| COc1ccc(-c2nnn(CC(=O)N(CC(=O)N(C)C3CCCC3)C3CCCCC3)n2)cc1OC | 4950 nM |
| C[C@H](C(=O)NC1CCCC1)N(C(=O)Cn1nnc(-c2ccc3c(c2)OCO3)n1)C1CCCCC1 | 169 nM |
| C[C@@H]1CN([C@H](C)CO)C(=O)c2cc(NC(=O)Cc3cn(C)c4ccccc34)ccc2O[C@H]1CN(C)S(=O)(=O)c1ccc(Cl)cc1 | 73.3 nM |
| COc1ccc(-c2cc(CC(=O)N(C3CCCCC3)C(C)C(=O)NC3CCCC3)no2)cc1OC (stereo not drawn) | 145 nM |

Now from value to compound:

| AC40 | SMILES |
| --- | --- |
| 672 nM | CCC(=O)n1ccc2cc(-c3csc(NC(=O)c4cc(OC)cc(OC)c4)n3)ccc21 |
| 22.2 nM | CCC(=O)N1CCc2cc(-c3csc(NC(=O)c4cc(OC)c(OC)c(OC)c4)n3)ccc21 |
| 324 nM | COC(=O)N1CCc2cc(-c3csc(NC(=O)c4cc(OC)cc(OC)c4)n3)ccc21 |
| 57.1 nM | CCC(=O)N1CC(C)(C)c2cc(-c3csc(NC(=O)c4ccco4)n3)ccc21 |
| 382 nM | CCC(=O)N1CCc2cc(-c3csc(NC(=O)c4cc(OC)cc(OC)c4)n3)ccc21 |
| 232 nM | COc1cc(OC)cc(C(=O)Nc2nc(-c3ccc4c(c3)CCN4C(=O)CN(C)C)cs2)c1 |
| 347 nM | CCC(=O)Nc1ccc(-c2csc(NC(=O)c3cccc(OC)c3)n2)cc1 |
| 12.7 nM | CCNC(=O)N1CCc2cc(-c3csc(NC(=O)c4cc(OC)cc(OC)c4)n3)ccc21 |
| 358 nM | CCC(=O)N1CCc2cc(-c3csc(NC(=O)c4ccc(F)c(OC)c4)n3)ccc21 |
| 21.8 nM | COCC(=O)N1CCc2cc(-c3csc(NC(=O)c4cc(OC)cc(OC)c4)n3)ccc21 |
| 6.07 nM | CCC(=O)N1CC(C)(C)c2cc(-c3csc(NC(=O)c4cc(OC)cc(OC)c4)n3)ccc21 |
| 454 nM | CCC(=O)N1CCc2cc(-c3csc(NC(=O)c4cccc(OC)c4)n3)ccc21 |
| 912 nM | CCC(=O)N1CCc2cc(-c3csc(NCc4cc(OC)cc(OC)c4)n3)ccc21 |
| 371 nM | COc1cc(OC)cc(C(=O)Nc2nc(-c3ccc4c(c3)CCN4C(C)=O)cs2)c1 |
| 312 nM and 2270 nM | CCC(=O)N1CCc2cc(-c3csc(NC(=O)c4ccco4)n3)ccc21 |
| 1580 nM | CCC(=O)N1CCc2cc(-c3csc(NC(=O)c4cc5ccccc5o4)n3)ccc21 |
| 943 nM | CCC(=O)N1CCc2cc(-c3csc(NC(=O)c4cccc(OC(F)(F)F)c4)n3)ccc21 |
| 295 nM | O=C(Nc1nc(-c2ccc3c(c2)CCN3)cs1)c1ccco1 |
